Xi reactivation = activators of X-chromosome reactivation in mouse fibroblasts; AID 743238; hit rate 0.055% among 360,000; XiGFP mouse fibroblasts, % GFP-positive cells imaging, 3 d; cells co-treated with 5-aza-dC sensitizer; scaled so ellipticine positive control = 100%; activation, % at 7.58 µM;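 active means mean normalized replicate activation at least 10% and every replicate at or above 10%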;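 further: 0% = median of on-plate neutral control wells and 100% = ellipticine 6 µM median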
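Material: SV40-immortalized XiGFP fibroblast cells, line 68-5-11 | Buffer or medium: DMEM containing 5-aza-dC | Dosing: One concentration, pinned | Times: 3 d treatment, 15 min room-temperature fixation | Controls: Ellipticine 6 µM positive control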
NSD2 inh = NSD2 (human) methyltransferase inhibition | inhibition, % at 12.5 µM | NSD2 peptide methylation, AlphaScreen, 120 min | hit rate 0.54% among 310,000 | O96028; in the data active means inhibition above about 50%
ARNT-TACC3 inh = disrupts binding between human ARNT and TACC3. Q9Y6A5. AlphaScreen His-ARNT PAS-B/GST-TACC3 binding, luminescence; TACC3 fragment carries E629A point mutation. inhibition, % at 9.99 µM. hit rate 0.66% among 390,000. AID 623870;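 active means mean inhibition of replicates at least 50% and at least half of replicates each reaching 50%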;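 further: 0% = complete ARNT plus TACC3 wells and 100% = ARNT alone without TACC3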
sPLA2-III inh = Blocks human group III sPLA2 activity; Q9NZ20; QFRET BODIPY PC-A2 liposome hydrolysis, fluorescence; inhibition, % at 12.2 µM; hit rate 0.56% among 370,000; AID 743126;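 active means inhibition above mean plus 3 SD of compounds lying within the high and low control bounds, cut at about 19% in these data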;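 further: 0% = median of test compound wells and 100% = no enzyme DMSO wells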
Target sequence (Q9NZ20 whole entry, looked up): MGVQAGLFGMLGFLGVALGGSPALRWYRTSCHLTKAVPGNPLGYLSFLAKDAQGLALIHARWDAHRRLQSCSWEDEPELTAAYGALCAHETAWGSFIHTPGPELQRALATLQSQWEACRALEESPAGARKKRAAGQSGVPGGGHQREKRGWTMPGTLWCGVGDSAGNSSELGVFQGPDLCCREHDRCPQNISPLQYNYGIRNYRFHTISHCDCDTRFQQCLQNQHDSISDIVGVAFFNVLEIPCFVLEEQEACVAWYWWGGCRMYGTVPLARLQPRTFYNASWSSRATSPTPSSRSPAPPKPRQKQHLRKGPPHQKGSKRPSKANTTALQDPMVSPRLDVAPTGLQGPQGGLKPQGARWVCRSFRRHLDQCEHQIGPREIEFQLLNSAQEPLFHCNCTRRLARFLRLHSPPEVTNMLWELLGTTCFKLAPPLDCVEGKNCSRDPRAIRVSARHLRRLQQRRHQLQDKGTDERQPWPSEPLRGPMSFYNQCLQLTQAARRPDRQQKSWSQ
SR-BI HDL uptake = blocks mouse SR-BI lipid uptake from DiI-HDL; Q61009; ldlA[mSR-BI] CHO cells, DiI-HDL uptake fluorescence, 3 h; inhibition, % at 12.5 µM; hit rate 0.96% among 320,000;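 active means mean replicate inhibition of at least 70% and a set share of replicates each scoring 70 or more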;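 further: 0% = median of neutral control wells and 100% = median of positive control wells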
SR-BI DiI-HDL act = SR-BI HDL lipid transfer activation; AID 504775; activation, % at 12.5 µM; CHO ldlA[mSR-BI] cells, DiI-HDL uptake fluorescence, 3 h; 100 = double the neutral-control signal; hit rate 0.096% among 320,000;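 active means mean replicate activation of at least 60% and every replicate at or above 60%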;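 further: 0% = median plate neutral-control signal and 100% = twice that signal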
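System: CHO ldlA[mSR-BI] cells / Medium: HEPES-buffered (25 mM, pH 7.4) F12 plus 0.5% BSA / Probe or stimulus: labelled HDL, 10 µg/mL / Doses: single compound concentration, delivered by pin transfer / Schedule: 3 h, 37 °C / Measured by: DiI fluorescence, bottom read / Measure: cell-associated DiI fluorescence as measure of HDL uptake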
AlphaScreen ctr = interferes with AlphaScreen signal, flagging false ARNT-TACC3 hits; shares compounds with ARNT-TACC3 inh; His-ARNT PASB-GST AlphaScreen artifact counter-screen, luminescence; AC50, µM (doses to about 68 µM), for the others: top-dose activity change, negative = signal decrease; hit rate 50% among 1,200;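 active means every separate test run was called active for a drop in luminescence, with AC50 within twice the top valid dose, actives reach about 71 µM in these data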
Active calls of the source: *; . = no result shown; + = active, no number; [ ] = remark or other dose. Only some compounds are listed: those with a hit (about 2% of all), similar ones and a draw of the others.

SMILES | Xi reactivation | NSD2 inh | ARNT-TACC3 inh | sPLA2-III inh | SR-BI HDL uptake | SR-BI DiI-HDL act | AlphaScreen ctr
COc1ccc(NC(=O)CSc2n[nH]c(-c3ccccn3)n2)cc1 | 0.0 | -4.1 | 58.5* | -11.1 | . | . | 6.92µM*
COCC(=O)N1C[C@@H](C)[C@@H](OC)CN(C)C(=O)c2cc(NS(C)(=O)=O)ccc2OC[C@@H]1C | -0.3 | . | -1.8 | . | . | . | .
COc1ccc([Si](C)(C)[C@H]2[C@H](CCO)O[C@@]3(C(=O)N4c5c(cc(OC)cc53)C(C)=CC4(C)C)[C@@H]2C)cc1 | . | . | 41.5 | . | . | . | .
Oc1nc(Nc2cccc(Cl)c2)sc1/C=C1\C=Nc2ccccc21 | 0.2 | -0.9 | -3.4 | -28.3 | 25.4 | -25.4 | .
CCCS(=O)(=O)N1CCC(C(=O)N2CCCC2)CC1 | . | -1.9 | 4.8 | -5.0 | -16.1 | 16.1 | .
C[C@@H]1CN([C@H](C)CO)S(=O)(=O)c2ccc(C#Cc3ccccn3)cc2O[C@@H]1CN(C)C(=O)C1CC1 | -0.2 | . | 50.8* | . | . | . | -5.1%[42 µM]
NC(=O)N/C=C1\CCCOC1=O | 0.3 | -1.7 | . | 3.2 | . | . | .
O=C(Nc1nc(-c2ccccn2)cs1)C1COc2ccccc2O1 (configuration not stated) | 0.0 | . | 70.9* | -6.2 | 4.9 | -4.9 | 28.7µM*
O=C(COC(=O)c1ccc([N+](=O)[O-])s1)NC(=O)NCc1ccccc1 | 0.3 | 2.5 | . | -4.3 | -15.4 | 15.4 | .
CCOC(=O)c1cc(-c2cccs2)nc2c1c(C)nn2-c1ccccn1 | -0.2 | -3.9 | 1.5 | -4.3 | 30.0 | -30.0 | .
COCCN1C(=O)CCC1(C)c1nnnn1Cc1ccccc1 (configuration not stated) | -0.1 | . | . | 1.1 | . | . | .
Cc1ccc(S(=O)(=O)Cn2nnnc2C(c2ccccc2)N2CCN(c3ccccc3)CC2)cc1 (configuration not stated) | . | -2.0 | 58.4* | 9.2 | -17.2 | 17.2 | -32.9%
Cc1cc(C)c2c(c1C)C(=O)CCC2 | 0.2 | 1.1 | 0.0 | 0.7 | 14.1 | -14.1 | .
Cc1ccc(C=Nc2cccnc2N)cc1 | . | . | 6.0 | . | 4.0 | -4.0 | .
CNC[C@@H]1Oc2c(NS(=O)(=O)c3cccs3)cccc2C(=O)N([C@@H](C)CO)C[C@H]1C | 0.0 | . | + | . | . | . | 3.5%[42 µM]
Cc1ccc2c(c1)-c1c(ssc1=S)C(C)(C)N2C(=O)CSC1=NCCS1 | . | 5.0 | 7.8 | 11.1 | 10.4 | -10.4 | .
CCc1sc(NC(C)=O)nc1-c1ccccc1 | 0.1 | 7.9 | . | 17.4 | 6.5 | -6.5 | .
NC(c1csc(NC(=O)Nc2cccc(Cl)c2)n1)c1ccccc1Cl (configuration not stated) | 0.2 | -1.2 | . | 14.4 | . | . | .
CCCNC(=O)N1CC2(C1)CN(Cc1cccc(OC)c1)[C@@H](CO)c1[nH]c3cc(OC)ccc3c12 | 0.2 | . | . | . | . | . | .
C=CCNc1nc(-c2ccccn2)nnc1-c1ccccc1 | . | -1.5 | 103.8* | 0.4 | 7.6 | -7.6 | 1.34µM*
Cc1cc(N/N=C/c2cccc(Cl)c2)nc(-n2nc(C)cc2C)n1 | 0.1 | -1.1 | 1.1 | -0.8 | . | . | .
O=C(Nc1nc(-c2ccccn2)cs1)c1ccc([N+](=O)[O-])o1 | -0.1 | 7.2 | 61.4* | 0.6 | 14.9 | -14.9 | 17.2µM*
CCOc1cc(CNCc2ccccn2)cc(Cl)c1OCC | -0.3 | 2.3 | 53.1* | 5.6 | 9.5 | -9.5 | -21.4%
CC1=C(C(N)=O)C(c2ccccc2)n2nc(-c3ccncc3)nc2N1 (configuration not stated) | . | 8.0 | -15.9 | -1.9 | 12.8 | -12.8 | .
C/C(=N\NC(=O)c1c[nH]c2ccccc12)c1ccc(C)o1 | . | 4.6 | 62.0* | -1.4 | -22.9 | 22.9 | 57.1µM*
SMILES | Xi reactivation | NSD2 inh | ARNT-TACC3 inh | sPLA2-III inh | SR-BI HDL uptake | SR-BI DiI-HDL act | AlphaScreen ctr
Cc1ccccc1NC(=O)Cn1c(O)c(N=NC(=O)c2ccccc2O)c2ccccc21 | 0.0 | -0.1 | 0.5 | -7.3 | 14.9 | -14.9 | .
COc1cccc(CNCc2ccccn2)c1OC | . | . | 61.5* | 2.7 | -4.1 | 4.1 | -4.7%
COc1cc(C2Nc3ccccc3C(=O)N2NS(C)(=O)=O)c([N+](=O)[O-])cc1OC (configuration not stated) | 0.0 | 0.1 | + | 1.3 | -15.2 | 15.2 | -11.1%
O=c1c2[nH]c3ccccc3c2ncn1CCCn1ccnc1 | . | 8.0 | -2.7 | 1.1 | -13.8 | 13.8 | .
CN(C)C(=O)CSc1cccc2cccnc12 | . | 1.3 | 60.4* | 9.2 | -17.9 | 17.9 | 15µM*
O=C(CN1CC(=O)Oc2ccccc21)OCC(=O)c1ccccc1 | . | -2.5 | 54.1* | 3.2 | -18.1 | 18.1 | 8.3µM*
Cc1cc(=O)n(Cc2ccccc2)c2ccccc12 | 0.2 | -0.6 | -5.3 | -3.3 | 22.3 | -22.3 | .
Cc1cc(F)ccc1NS(=O)(=O)c1cccc2nsnc12 | -0.1 | -2.0 | + | -6.4 | 15.7 | -15.7 | -3.2%
COc1ccc(-n2c(SCC(=O)Nc3ccc(Cl)cc3)nc(O)c(Cc3ccccc3)c2=O)cc1 | 2.7 | 8.8 | -2.5 | -19.6 | -10.8 | 10.8 | .
O=C(Nc1nc2ccccc2s1)c1cc(-c2ccccc2)on1 | . | . | . | . | . | . | -0.1%[38 µM]
Cc1[nH]n(-c2ccccc2)c(=O)c1/C=N/N(c1ccccc1)c1ccccc1 | 0.0 | 27.8 | 55.0* | -3.1 | -9.0 | 9.0 | 22.9µM*
O=C(CSc1n[nH]c(=O)[nH]c1=O)N/N=C/c1ccccc1O | 0.0 | -8.4 | 52.5* | -1.0 | 11.5 | -11.4 | -26.5%
COc1ccc(NC(=O)Nc2ccc3c(c2)C(=O)N([C@H](C)CO)C[C@@H](C)[C@@H](CN(C)C(=O)CCC(F)(F)F)OCCCC[C@H](C)O3)cc1 | -0.8 | . | + | . | . | . | -17.0%[42 µM]
Fc1ccccc1Cn1ccc2ccc(-c3ccc4ccn(Cc5ccccc5)c4c3)cc21 | . | . | . | 3.0 | . | . | .
O=C(NCC1CCCO1)c1onc(CSc2ccc(F)cc2)c1C(=O)O (configuration not stated) | 0.1 | . | 23.6* | 3.7 | -8.3 | 8.3 | -3.7%
C[C@H]1CN([C@@H](C)CO)C(=O)CCCn2nncc2CO[C@H]1CN(C)S(C)(=O)=O | 0.0 | . | -4.6 | 3.7 | . | . | .
CCC[C@H]1[C@@H](OC(=O)NCc2cccnc2)CC[C@@]23CCCN2C(=O)CCC[C@@H]13 | . | . | . | 6.1 | . | . | .
O=C(N/N=C/c1ccc[nH]1)c1ccc(COc2cccc3cccnc23)cc1 | 0.1 | -0.1 | 1.2 | 4.9 | 59.8 | -59.8 | .
CCOc1ccc(NC(=O)CCSc2nc3c(c(CC)c2C#N)C(=O)CC(C)(C)C3)cc1 | . | 3.1 | 1.6 | 0.8 | 0.5 | -0.5 | .
Oc1ccc(Cn2ccnc2)c2cccnc12 | 0.1 | 0.8 | 58.4* | -6.8 | 7.3 | -7.3 | 6.15µM*

Source: PubChem BioAssay
